According to PMC4267758 (Journal of molecular biology, 2014):
Where two headings read alike, the source gives them in different places. Where no end group is shown, it is not given here. The star is where a group is joined. MTSL = methane thiosulphonate spin label, CC1(C)C=C(CS*)C(C)(C)N1[O]

B1: paxillin^133–290 (LD2–LD4 region of chicken paxillin) (domain or fragment, UniProt P49024 133-290, looked up)
chain: MTSTSLGSNLSELDRLLLELNAVQHNPPSGFSADEVSRSPSLPNVTGPHYVIPESSSSAGGKAAPPTKEKPKRNGGRGIEDVRPSVESLLDELESSVPSPVPAITVSQGEVSSPQRVNASQQQTRISASSATRELDELMASLSDFKFMAQGKAGGSSS
B2: Pyk2 focal adhesion-targeting (Pyk2-FAT) domain (domain or fragment, human, UniProt Q14289 871-1005, looked up)
chain: ANLDRTDDLVYLNVMELVRAVLELKNELCQLPPEGYVVVVKNVGLTLRKLIGSVDDLLPSLPSSSRTEIEGTQKLLNKDLAELINKMRLAQQNAVTSLSEECKRQMLTASHTLAVDAKNLLDAVDQAKVLANLAH

What was measured:
Pyk2-FAT [1] = experiment: H/D exchange NMR of Pyk2-FAT complexes; parameters: species or system human; conditions: H/D exchange in D2O, fast 15N-HSQC, up to 10 h
In short: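 15N-labelled Pyk2-FAT complexes (400–500 μM, 20 mM MES pH 6.2) were lyophilized and rehydrated in D2O. FAST 1H-15N HSQC spectra were recorded at intervals up to 10 h at 305 K. HSQC spectra in H2O before and after exchange checked structural integrity.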

Pyk2-FAT [2] = experiment: Isothermal titration calorimetry; assay type: binding, human; conditions: for binding to Pyk2-FAT (qualitative, ITC): 20 mM MES, pH 6.2, 25°C
In short: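 Human Pyk2 FAT domain (residues 871–1005) with an N-terminal His6 tag, expressed in E. coli BL21(DE3) and purified by Ni-affinity then gel filtration. The cell held 10 μM protein in 20 mM MES, pH 6.2. The syringe held chicken paxillin LD-motif peptides (100 μM) or the His-tagged paxillin 133–290 fragment (50 μM). Solutions degassed; 2 μl injections, 120 s apart, at 25°C. Ligand-into-buffer heats subtracted. Fits used one-site or two-site sequential models. Run in duplicate.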

Pyk2-FAT [3] = experiment: NMR titration / chemical shift perturbation of 15N-labeled Pyk2-FAT; assay type: binding, human; conditions: 15N-HSQC/TROSY titration, Pyk2-FAT:ligand 1:0.2 to 1:2, 20 mM MES, pH 6.2, 305K
In short: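 15N-labeled Pyk2-FAT (400–500 μM in 20 mM MES, pH 6.2) titrated at 305 K with chicken LD peptides at protein:peptide ratios of 1:0.2 to 1:2. Peptide stocks were in dialysis buffer, pH readjusted to 6.2. 15N-HSQC spectra recorded at 600/800 MHz. Weighted shift Δav = [(ΔH² + (ΔN/5)²)/2]^1/2. For PRE, MTSL-labeled peptides were added at 1:0.2 and Iox/Ired taken after ascorbate reduction.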

[4] = system: FAT-like domain from G-protein-coupled receptor kinase-interacting protein 1 (GIT1); conditions: ref [41]; cited from earlier work
FAK-FAT = conditions: cited from earlier work
Pyk2-FAT [5] = experiment: Steady-state 1H-15N heteronuclear NOE; parameters: species or system human; conditions: 600 MHz, 305 K; relative to free Pyk2-FAT, loop regions
In short: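 Steady-state 1H-15N heteronuclear NOE was measured at 600 MHz, 305 K on 15N-labelled Pyk2-FAT, free and bound to LD-motif peptide. Protein was at 400–500 μM in 20 mM MES pH 6.2. NOE values were taken as peak-intensity ratios of 1H-saturated to unsaturated spectra.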

Pyk2-FAT [6] = experiment: Sedimentation equilibrium AUC; assay type: binding, human; conditions: AUC-SE; for Kd: two site hetero-association model (A+B+B↔ABB), 1:2 Pyk2-FAT to peptide, 20 mM MES, pH 6.2, 4 °C, Monte Carlo error, 500 iterations, confidence level 0.68
In short: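 Sedimentation equilibrium at 4 °C in 20 mM MES, 50 mM NaCl, pH 6.2. Rotor speeds 18.4, 26.9 and 46k rpm, equilibrium reached at 30, 26 and 18 h. Loading 35–96 μM. Absorbance read at 280 and 230 nm, 0.001 cm radial steps, 20 replicates per point. Global least-squares fit across speeds to the A+B+B↔ABB model.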

[7] = molecular target: B2; experiment: ITC
[8] = molecular target: B1; experiment: ITC
[9] = molecular target: B1; experiment: AUC
[10] = molecular target: B2; experiment: AUC
[11] = molecular target: B2; experiment: NMR paramagnetic relaxation enhancement
Pyk2-FAT [12] = experiment: Reverse NMR titration: unlabeled Pyk2-FAT added to 15N-labeled paxillin ligand; assay type: binding, human; conditions: 1H-15N HSQC/TROSY, ratios up to 1:2, 20 mM MES, pH 6.2
In short: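 Unlabelled Pyk2-FAT was titrated into a 15N-labelled ligand in 20 mM MES pH 6.2, with 15N-1H HSQC spectra at 600/800 MHz and 305 K. Ligands were an expressed chicken paxillin 139–163 peptide or His-tagged chicken paxillin 133–290. […] Ratios were 1:0.2–1:2.0.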

[13] = Sedimentation velocity AUC; assay type: physicochemical; conditions: for percentage protein amount in c(s) peak: 20 °C, 50,000 rpm; for f/f0 (weight-average frictional ratio): best-fit from c(s) distribution, 20 °C
In short: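 Sedimentation velocity at 50,000 rpm and 20°C in 20 mM MES, pH 6.2, with or without 50 mM NaCl. Partial specific volumes calculated from sequence. Rayleigh interference scans taken every 1.0 min over 10 h. Data fitted to a c(s) distribution model. The s-value is the ordinate maximum of each c(s) peak; percentage protein amount is reported per peak.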

LD4: paxillin derived peptide LD4 (chicken paxillin; residues 262–278), chemically synthesized (SATRELDELMASLSDFK)
amide H/D exchange protection of Pyk2-FAT in complex (Pyk2-FAT [1]): residues from H2/H3 and H1/H4 were protected even after 10 hrs
affinity preference for H2/H3 site over H1/H4 site of Pyk2-FAT (Pyk2-FAT [2]; from ITC and AUC studies): 5 fold
binding sites / site preference on Pyk2-FAT by NMR (Pyk2-FAT [3]): H2/H3 is the stronger binding site
binding site on GIT1 FAT-like domain [4]: located exclusively at the H1/H4 surface
preferred binding site on FAK-FAT (FAK-FAT; ref [39] (b5), [39], [40]): binds to the H2/H3 site
LD4 binding to the FAK FAT H1/H4 site (FAK-FAT; ref [40]): defective
steady-state 1H-15N NOE of Pyk2-FAT amides upon ligand binding (Pyk2-FAT [5]): significantly increased relative to free Pyk2-FAT
global free energy difference between first and second sites (ΔGAB and ΔGABB) (Pyk2-FAT [6]; 1:2 stoichiometry, two-site hetero-association model): -0.77 kcal/mol
Delta G, single site (1:1) (Pyk2-FAT [6]; single site hetero-association model, T = 277.149994K, RT = 0.551kcal/mol): -7.52 kcal/mol
Delta G, first binding site (1:2) (Pyk2-FAT [6]; two site hetero-association model, first site, T = 277.149994K, RT = 0.551kcal/mol): -7.47 kcal/mol
Delta G, second binding site (both occupied) (Pyk2-FAT [6]; two site hetero-association model, second site, T = 277.149994K, RT = 0.551kcal/mol): -6.70 kcal/mol
Kd (Pyk2-FAT [6]; read-out: KAB (first site), 1:2 stoichiometry): 1290 ± 90 nM
Kd (Pyk2-FAT [6]; read-out: KABB (second site), 1:2 stoichiometry): 5180 ± 360 nM

LD3: paxillin derived peptide LD3 (chicken paxillin; residues 217–237), chemically synthesized (SVESLLDELESSVPSPVPAIT)
binding to Pyk2-FAT (qualitative, ITC) (Pyk2-FAT [2]): very weak compared to LD2 and LD4 peptides

B1
dH [7]: -5 ± 0.1 kcal/mol
stoichiometry N [7]: 1.2

B2
Kd [8]: 1800 ± 100 nM
Kd [9]: 400 nM

SATRELDELMASLSDFK (peptide, UniProt P49024 262-278, looked up) [paxillin LD4 peptide (chicken paxillin residues 262-278)]
dH, first site [7]: -2.8 ± 0.2 kcal/mol
dH, second site [7]: 0.9 ± 0.3 kcal/mol
Kd [10]: 1170 nM

GSNLSELDRLLLELNAVQHNPPSGF (peptide, UniProt P49024 139-163, looked up) [paxillin LD2 peptide (chicken paxillin residues 139-163)]
dH, first site [7]: -2.4 ± 0.1 kcal/mol
dH, second site [7]: 0.3 ± 0.1 kcal/mol

GSNLSELDRLLLELNAVC(MTSL)HNPPSGF (peptide, UniProt P49024 139-163, looked up) [spin-labeled LD2 (Q156C) peptide]
binding result [11]: binds

B3: paxillin^133–290: chicken paxillin residues 133–290, truncated construct comprising LD motifs 2, 3 and 4, N-terminal His-tag (protein)
chain: MTSTSLGSNLSELDRLLLELNAVQHNPPSGFSADEVSRSPSLPNVTGPHYVIPESSSSAGGKAAPPTKEKPKRNGGRGIEDVRPSVESLLDELESSVPSPVPAITVSQGEVSSPQRVNASQQQTRISASSATRELDELMASLSDFKFMAQGKAGGSSS
modifications: left off: His-tag, N-terminal, kept
effect of unlabeled Pyk2-FAT on resonances of 15N-labeled ligand (Pyk2-FAT [12]): several peaks from the LD2 and LD4 regions disappeared beyond detection
binding sites / site preference on Pyk2-FAT by NMR (Pyk2-FAT [3]): binding preference for H2/H3
increase of binding affinity for FAK FAT relative to LD2 or LD4 peptides alone (FAK-FAT; similar paxillin^133–290 construct, ref [35]): 10 fold
oligomerization state of unbound protein [13]: appears to form some soluble associated species (oligomers) of undetermined stoichiometry’s, but the main species appears to be a monomer
percentage protein amount in c(s) peak [13]: 48%
f/f0 (weight-average frictional ratio) [13]: 1.70
f/f0 (weight-average frictional ratio) ([13]; listed as paxillin): 1.7
apparent molecular mass of the 1:1 complex ([13]; theoretical 33,706 Da): 30.20 kDa

B4: paxillin^133–242: paxillin construct LD2–LD3 (protein)
chain: MTSTSLGSNLSELDRLLLELNAVQHNPPSGFSADEVSRSPSLPNVTGPHYVIPESSSSAGGKAAPPTKEKPKRNGGRGIEDVRPSVESLLDELESSVPSPVPAITVSQGE
binding to Pyk2-FAT (qualitative, ITC) (Pyk2-FAT [2]): two-site sequential binding model

B5: paxillin^212–282: paxillin construct LD3–LD4 (protein)
chain: EDVRPSVESLLDELESSVPSPVPAITVSQGEVSSPQRVNASQQQTRISASSATRELDELMASLSDFKFMAQGK
binding to Pyk2-FAT (qualitative, ITC) (Pyk2-FAT [2]): two-site sequential binding model

B6: Pyk2-FAT: FAT domain of human Pyk2 (residues 871–1005), N-terminal His6-tag (protein)
chain: ANLDRTDDLVYLNVMELVRAVLELKNELCQLPPEGYVVVVKNVGLTLRKLIGSVDDLLPSLPSSSRTEIEGTQKLLNKDLAELINKMRLAQQNAVTSLSEECKRQMLTASHTLAVDAKNLLDAVDQAKVLANLAH
modifications: left off: His6, N-terminal, state not stated
percentage protein amount in c(s) peak [13]: 99%
f/f0 (weight-average frictional ratio) [13]: 1.34
